Laboratory results reported in ChEMBL document CHEMBL3120071, “Biologically active eremophilane-type sesquiterpenes from Camarops sp., an endophytic fungus isolated from Alibertia macrophylla” (J Nat Prod, 2014).
pIC50: −log10 of the molar value.

Assays:
[1] = target: T1, Myeloperoxidase (Homo sapiens, UniProt P05164); experiment: Inhibition of myeloperoxidase (unknown origin) using HOCl/taurine as substrate assessed as inhibition of taurine chloramine production by spectrophotometry; type: single protein
T1 sequence (P05164 whole entry): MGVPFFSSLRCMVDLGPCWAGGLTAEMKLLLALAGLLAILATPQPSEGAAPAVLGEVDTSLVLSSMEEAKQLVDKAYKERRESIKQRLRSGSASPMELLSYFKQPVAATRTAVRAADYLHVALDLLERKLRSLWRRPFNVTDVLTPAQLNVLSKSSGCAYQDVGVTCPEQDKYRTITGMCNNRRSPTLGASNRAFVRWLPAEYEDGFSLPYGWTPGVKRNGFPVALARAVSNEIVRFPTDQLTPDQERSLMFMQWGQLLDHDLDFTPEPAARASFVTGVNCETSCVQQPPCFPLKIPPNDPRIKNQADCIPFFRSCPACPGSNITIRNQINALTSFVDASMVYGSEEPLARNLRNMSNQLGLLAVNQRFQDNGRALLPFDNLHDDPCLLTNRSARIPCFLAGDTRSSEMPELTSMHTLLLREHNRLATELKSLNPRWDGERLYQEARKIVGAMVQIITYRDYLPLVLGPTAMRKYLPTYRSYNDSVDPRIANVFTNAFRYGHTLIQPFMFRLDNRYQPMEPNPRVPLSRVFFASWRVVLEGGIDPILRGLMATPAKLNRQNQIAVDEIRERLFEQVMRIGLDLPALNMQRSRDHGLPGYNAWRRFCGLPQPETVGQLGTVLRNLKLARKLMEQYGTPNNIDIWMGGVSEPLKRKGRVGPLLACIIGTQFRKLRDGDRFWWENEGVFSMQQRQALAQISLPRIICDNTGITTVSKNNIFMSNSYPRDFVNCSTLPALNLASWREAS
Method in brief: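 MPO, quantified by absorbance at 430 nm (ε = 89 000 mol−1 cm−1 per heme), chlorinating activity was measured. The HOCl produced reacts with taurine to give taurine chloramine, which oxidizes TMB to a blue product read at 655 nm. 5-Fluorotryptamine was the positive control.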

[2] = (§1) Antioxidant activity in human neutrophils assessed as inhibition of oxidative burst-induced ROS production by chemiluminescence assay; type: functional, cell-based; settings: Neutrophil
Method in brief: (§2)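 Human neutrophils were isolated and the respiratory burst was stimulated. Total ROS were measured by luminol-enhanced chemiluminescence (LumCL). DMSO replaced compound in the blanks, taken as 100%. Quercetin and apocynin served as positive controls, and IC50 was taken from concentration–response data.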

[3] = tested on: Neutrophil; experiment: as §1; type: functional, cell-based; method in brief: as §2
[4] = Cytotoxicity against human neutrophils assessed as cell viability at 10 uM by trypan blue exclusion assay; type: functional; settings: Neutrophil, read-out: Activity
Method in brief: (§3)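 Human neutrophil viability was assessed by trypan blue exclusion after compound exposure at up to 100 μM for up to 60 min, including 10 μM, the concentration used in the respiratory burst studies.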

[5] = Antioxidant activity […] assessed as […] HOCl scavenging activity by spectrophotometry; type: functional
Method in brief: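 Cell-free HOCl scavenging. HOCl was made by diluting commercial bleach and quantified at 292 nm (ε = 350 mol−1 cm−1). It reacts with taurine to give taurine chloramine, which oxidizes TMB. Absorbance was read at 655 nm, with quercetin as the positive control.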

[6] = Cytotoxicity against human neutrophils at < 100 uM after 60 mins by trypan blue exclusion assay; type: cell-based; settings: neutrophil, 1 h; method in brief: as §3
[7] = Antioxidant activity […] assessed as xanthine/xanthine oxidase-induced ROS scavenging activity by WST-1 assay; type: functional
Method in brief: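 Superoxide was generated by xanthine/xanthine oxidase and detected as reduction of the tetrazolium salt WST-1 to a soluble formazan (modified Tan and Berridge method). Quercetin was the positive control.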

Compound	pIC50 [1]	pIC50 [2]	Activity [3]	viability at 10 µM [4] [%]	pIC50 [5]	Activity [6]	pIC50 [7]
CCC(C)CC(C)CC(O)(CO)C(=O)O[C@@H]1CC[C@H](C)[C@@]2(C)C=C([C@@H](C)CO)C(=O)C=C12 (stereo not given in full)	< 4.00	5.38	Dose-dependent effect	> 98	< 4.00	Non-toxic	< 4.00
CCC(C)CC(C)CC(O)(CO)C(=O)O[C@@H]1CC[C@H](C)[C@@]2(C)C=C([C@H](C)CO)C(=O)C=C12 (stereo not given in full)	< 4.00	5.23	Dose-dependent effect	> 98	< 4.00	Non-toxic	< 4.00
COc1cc(C(C)=O)ccc1O [APOCYNIN]	–	5.41	–	–	–	–	–
O=c1c(O)c(-c2ccc(O)c(O)c2)oc2cc(O)cc(O)c12 [QUERCETIN]	–	5.31	–	–	–	–	–
C=C(CO)[C@@]12O[C@@H]1[C@@]1(C)C(=CC2=O)[C@H](OC(=O)C(C)CC(C)CC(C)CC)CC[C@@H]1C (stereo not given in full) [XYLARENONE C]	< 4.00	5.21	Dose-dependent effect	> 98	< 4.00	Non-toxic	< 4.00
C=C(CO)[C@@]12O[C@@H]1[C@@]1(C)C(=CC2=O)[C@H](OC(=O)C(O)(CO)CC(C)CC(C)CC)CC[C@@H]1C (stereo not given in full) [XYLARENONE D]	< 4.00	5.24	Dose-dependent effect	> 98	< 4.00	Non-toxic	< 4.00
